According to ChEMBL document CHEMBL4028805, “Phenylthiazole Antibacterial Agents Targeting Cell Wall Synthesis Exhibit Potent Activity in Vitro and in Vivo against Vancomycin-Resistant Enterococci” (J Med Chem, 2017):
Values after ≈ are worked out from the molar mass of the structure shown. Active and inactive are the calls of the source.

Experiments:
Enterococcus faecalis [1] = assay: Bactericidal activity against Enterococcus faecalis clinical isolates after 18 to 22 hrs by broth microdilution method; assay type: functional
Method in brief: (§1)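 MBC determined after the broth microdilution MIC. 5 μL aliquots plated onto TSA (E. faecalis) or BHI agar (E. faecium) and incubated at 37 °C for 18–22 h. MBC is the concentration giving >99% reduction in cell count, reported as MBC50.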

Enterococcus faecalis [2] = assay: Synergistic antimicrobial activity against Enterococcus faecalis ATCC 49532 after 20 hrs in presence of ciprofloxacin by checkerboard assay; assay type: functional
Method in brief: (§2)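 Checkerboard in TSB with a starting inoculum of 1×10^5 CFU/mL. Compound and antibiotic diluted from 2× or 4× MIC along perpendicular axes. Incubated 20 h at 37 °C. ΣFIC calculated: ≤0.5 synergy, >0.5 to <2 additive, 2–4 indifference, >4 antagonism.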

Escherichia coli [3] = assay: Antibacterial activity against Escherichia coli 1411 harboring delta-acrAB after 18 to 22 hrs in absence of colistin by broth microdilution method; assay type: functional
Klebsiella pneumoniae [4] = assay: Antibacterial activity against Klebsiella pneumoniae BAA-1706 after 18 to 22 hrs in absence of colistin by broth microdilution method; assay type: functional
HRT-18 cell line [5] = assay: Cytotoxicity against human HRT18 cells assessed as reduction in cell viability up to 40 ug/ml after 2 hrs by MTS assay; assay type: cell-based; settings: hrt-18, 2 h
Method in brief: (§3)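 HRT-18 cells maintained in RPMI-1640 with 10% fetal horse serum at 37 °C, 5% CO2. Exposed to 5, 10, 20 or 40 μg/mL for 2 or 24 h, then MTS added and absorbance read at 490 nm. Viability expressed relative to untreated cells, n ≥ 3, one-way ANOVA with Dunnett's test.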

Enterococcus faecalis [6] = assay: Bactericidal activity against vancomycin-resistant Enterococcus faecalis HM-201 at 4 times MIC after 2 hrs by time-kill assay; assay type: functional
Method in brief: (§4)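 Late-log cells diluted to ~5 × 10^6 CFU/mL and exposed in triplicate to 4 × MIC, in TSB (E. faecalis HM-201) or BHI (E. faecium ATCC 700221) at 37 °C. Sampled at 0, 2, 4, 6, 8, 10, 12 and 24 h, diluted serially in PBS and plated on TSA or BHI agar. CFU/mL counted after 18–22 h. DMSO served as negative control.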

Enterococcus faecalis [7] = assay: Bactericidal activity against vancomycin-resistant Enterococcus faecalis clinical isolates after 18 to 22 hrs by broth microdilution method; assay type: functional
Method in brief: (§5)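 MBC follows the broth microdilution MIC. 5 μL aliquots spotted onto TSA (E. faecalis) or BHI agar (E. faecium), incubated 37 °C for 18–22 h. MBC is the concentration giving >99% reduction in bacterial count. MBC50 is the value for 50% of isolates.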

Acinetobacter baumannii [8] = assay: Antibacterial activity against Acinetobacter baumanii ATCC 19606 after 18 to 22 hrs in absence of colistin by broth microdilution method; assay type: functional; settings: ATCC 19606 = CIP 70.34 = JCM 6841
Method in brief: (§6)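 Broth microdilution per CLSI guidelines. Gram-negatives grown in TSB. Each strain tested alone and again with colistin at ¼ × MIC to permeabilize the outer membrane. Plates incubated at 37 °C for 18–22 h. MIC read as the lowest concentration showing no visible growth.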

Enterococcus faecalis [9] = assay: Synergistic antimicrobial activity against Enterococcus faecalis ATCC 49533 after 20 hrs in presence of ciprofloxacin by checkerboard assay; assay type: functional; method in brief: as §2
Enterococcus faecium [10] = assay: Antibacterial activity against Enterococcus faecium clinical isolates after 18 to 22 hrs by broth microdilution method; assay type: functional
Method in brief: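 Enterococcus faecium grown in BHI. MIC by CLSI broth microdilution, 37 °C for 18–22 h. Lowest concentration with no visible growth taken as MIC, reported as MIC50 across the isolates.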

[11] = Toxicity in Caenorhabditis elegans AU37 assessed as worm survival at 20 ug/ml after 24 hrs by microscopic analysis; settings: AU37, caenorhabditis elegans
Method in brief: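 Adult C. elegans AU37, 15–20 per well, exposed in triplicate to 10 or 20 μg/mL, with sterile water as negative control. Viability checked by microscopy. Result reported as percent viable worms after 24 h exposure.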

Escherichia coli [12] = assay: Antibacterial activity against Escherichia coli O157:H7 ATCC 35150 after 18 to 22 hrs in presence of 1/4 times MIC colistin by broth microdilution method; assay type: functional
Enterococcus faecalis [13] = assay: Antibacterial activity against Enterococcus faecalis ATCC 31975 at 4 to 8 times MIC after 48 hrs by broth microdillution method; assay type: functional
Method in brief: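 Single-step resistance selection. Cultures of 5 × 10^8 to 5 × 10^10 CFU/mL spread on TSA containing compound at 2×, 4× or 8× MIC and incubated aerobically at 37 °C for 48 h. Colony MICs rechecked by broth microdilution. Frequency calculated as resistant colonies per inoculum.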

Enterococcus faecium [14] = assay: Antibacterial activity against vancomycin-resistant Enterococcus faecium ATCC HM-968 after 14 serial passages measured after 18 hrs by broth microdillution method; assay type: functional
Method in brief: (§7)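 Multi-step selection over 14 passages in two weeks. McFarland 0.5 inoculum diluted 1:300 in TSB (E. faecalis) or BHI (E. faecium) to 1 × 10^5 CFU/mL. Each passage reinoculated at ~5 × 10^5 CFU/mL from the sub-inhibitory well of the previous plate. Compounds serially diluted in triplicate, incubated ≥18 h at 37 °C, MIC read visually. Resistance defined as >4-fold MIC rise.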

Enterococcus faecium [15] = assay: Antibacterial activity against vancomycin-resistant Enterococcus faecium ATCC 700221 after 18 to 22 hrs in absence of colistin by broth microdilution method; assay type: functional
Enterococcus faecalis [16] = assay: Antibacterial activity against vancomycin-resistant Enterococcus faecalis ATCC 51299 assessed as ratio of MIC after and before 6 serial passages measured after 18 hrs by broth microdillution method; assay type: functional; method in brief: as §7
Escherichia coli [17] = assay: Antibacterial activity against Escherichia coli O157:H7 ATCC 35150 after 18 to 22 hrs in absence of colistin by broth microdilution method; assay type: functional
Enterococcus faecium [18] = assay: Bactericidal activity against vancomycin-resistant Enterococcus faecium ATCC 700221 at 4 times MIC after 4 hrs by time-kill assay; assay type: functional; method in brief: as §4
Enterococcus faecium [19] = assay: Bactericidal activity against Enterococcus faecium after 18 to 22 hrs by broth microdilution method; assay type: functional; method in brief: as §1
Staphylococcus aureus = assay: Antibacterial against Methicillin-Resistant Staphylococcus aureus after 18 to 20 hrs by broth microdilution method; assay type: functional
Pseudomonas aeruginosa [20] = assay: Antibacterial activity against Pseudomonas aeruginosa ATCC 15442 after 18 to 22 hrs in absence of colistin by broth microdilution method; assay type: functional
Enterococcus faecalis [21] = assay: Antibacterial activity against vancomycin-resistant Enterococcus faecalis clinical isolates after 18 to 22 hrs by broth microdilution method; assay type: functional
Method in brief: (§8)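 CLSI broth microdilution against panels of enterococcal isolates. E. faecalis grown in TSB, E. faecium in BHI, 37 °C for 18–22 h. MIC is the lowest concentration without visible growth. MIC50 is the value inhibiting 50% of isolates in each group.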

Acinetobacter baumannii [22] = assay: Antibacterial activity against Acinetobacter baumanii ATCC 19606 after 18 to 22 hrs in presence of 1/4 times MIC colistin by broth microdilution method; assay type: functional; settings: ATCC 19606 = CIP 70.34 = JCM 6841; method in brief: as §6
HRT-18 cell line [23] = assay: Cytotoxicity against human HRT18 cells assessed as reduction in cell viability at 20 ug/ml after 24 hrs by MTS assay; assay type: cell-based; settings: hrt-18, 24 h; method in brief: as §3
HRT-18 cell line [24] = assay: Cytotoxicity against human HRT18 cells assessed as reduction in cell viability at 40 ug/ml after 24 hrs by MTS assay; assay type: cell-based; settings: hrt-18, 24 h; method in brief: as §3
Enterococcus faecium [25] = assay: Bactericidal activity against Vancomycin-resistant Enterococcus faecium clinical isolates after 18 to 22 hrs by broth microdilution method; assay type: functional; method in brief: as §5
Enterococcus faecalis [26] = assay: Antibacterial activity against vancomycin-resistant Enterococcus faecalis HM-201 infected in Caenorhabditis elegans AU37 assessed as reduction in bacterial burden at 20 ug/ml after 18 hrs by CFU-based […] analysis relative to control; assay type: functional; design: scale not given: the % may be the effect or the level left
Method in brief: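 C. elegans AU37 adults infected on an E. faecalis HM-201 lawn for 2 h, washed in M9, 20–25 worms per well. Treated in triplicate with 20 μg/mL, with water as negative control. Worms washed, lysed with silicon carbide by vortexing, diluted serially and plated on TSA with 50 μg/mL gentamicin. CFU counted after 18 h at 37 °C and expressed as % reduction versus untreated worms.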

Enterococcus faecalis [27] = assay: Antibacterial activity against Enterococcus faecalis clinical isolates after 18 to 22 hrs by broth microdilution method; assay type: functional; method in brief: as §8
Enterobacter cloacae [28] = assay: Antibacterial activity against Enterobacter cloacae BAA-1154 after 18 to 22 hrs in presence of 1/4 times MIC colistin by broth microdilution method; assay type: functional; method in brief: as §6
Pseudomonas aeruginosa [29] = assay: Antibacterial activity against Pseudomonas aeruginosa ATCC 15442 after 18 to 22 hrs in presence of 1/4 times MIC colistin by broth microdilution method; assay type: functional; method in brief: as §6
Klebsiella pneumoniae [30] = assay: Antibacterial activity against Klebsiella pneumoniae BAA-1706 after 18 to 22 hrs in presence of 1/4 times MIC colistin by broth microdilution method; assay type: functional; method in brief: as §6
Enterobacter cloacae [31] = assay: Antibacterial activity against Enterobacter cloacae BAA-1154 after 18 to 22 hrs in absence of colistin by broth microdilution method; assay type: functional

CCCCC#Cc1ccc(-c2nc(C)c(/C(C)=N/NC(=N)N)s2)cc1
MBC50 (Enterococcus faecalis [1]): 8 µg/mL (≈ 22.6 µM) | fractional inhibitory concentration index (FICI) (Enterococcus faecalis [2]): 0.63 - 1 | MIC (Escherichia coli [3]): 8 µg/mL (≈ 22.6 µM) | MIC (Klebsiella pneumoniae [4]): > 128 µg/mL | Activity (HRT-18 cell line [5]): Non-Toxic | Activity (Enterococcus faecalis [6]): Active | MBC50 (Enterococcus faecalis [7]): 4 µg/mL (≈ 11.3 µM) | MIC (Acinetobacter baumannii [8]): 8 µg/mL (≈ 22.6 µM) | fractional inhibitory concentration index (FICI) (Enterococcus faecalis [9]): 0.63 - 1 | MIC50 (Enterococcus faecium [10]): 4 µg/mL (≈ 11.3 µM) | survival at 24 h, 20 ug/ml [11]: 90% | MIC (Escherichia coli [12]): 1 µg/mL | Activity (Enterococcus faecalis [13]): Active | Activity (Enterococcus faecium [14]): Active | MIC (Enterococcus faecium [15]): 0.5 µg/mL (≈ 1.41 µM) | Ratio (Enterococcus faecalis [16]): 1 | MIC (Escherichia coli [17]): > 128 µg/mL | Activity (Enterococcus faecium [18]): Active | MBC50 (Enterococcus faecium [19]): 4 µg/mL (≈ 11.3 µM) | MIC (Staphylococcus aureus): 1.3 to 5.6 µg/mL (≈ 3.68 to 15.8 µM) | MIC (Pseudomonas aeruginosa [20]): > 128 µg/mL | MIC50 (Enterococcus faecalis [21]): 4 µg/mL (≈ 11.3 µM) | MIC (Acinetobacter baumannii [22]): 1 µg/mL | Activity (HRT-18 cell line [23]): Non-Toxic | Activity (HRT-18 cell line [24]): Toxic | MBC50 (Enterococcus faecium [25]): 4 µg/mL (≈ 11.3 µM) | Activity (Enterococcus faecalis [26]): 94% | MIC50 (Enterococcus faecalis [27]): 8 µg/mL (≈ 22.6 µM) | MIC (Enterobacter cloacae [28]): 1 µg/mL | MIC (Pseudomonas aeruginosa [29]): 1 µg/mL | MIC (Klebsiella pneumoniae [30]): 1 µg/mL | MIC (Enterobacter cloacae [31]): > 128 µg/mL
